{"source": "ChEMBL document CHEMBL4837219", "about": "“Chemical modification of NSC12 leads to a specific FGF-trap with antitumor activity in multiple myeloma” (Eur J Med Chem, 2021)", "key": {"[1]": {"tested_on": "KMS-11", "assay": "Trapping activity at FGF in human KMS-11 cells assessed as inhibition of FGFR3 phosphorylation at 6 uM measured after 6 hrs by western blot analysis", "assay_type": "cell-based", "method_in_brief": "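KMS-11 cells treated for 6 h with compound at 6.0 µM, then lysed in NP-40 buffer containing orthovanadate and protease inhibitors. Phospho-FGFR3 detected by western blot with anti-phospho-Y724 antibody, using β-actin or α-tubulin as loading control. Result expressed as % inhibition of FGFR3 phosphorylation by densitometry.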"}, "[2]": {"tested_on": "RPMI-8226", "assay": "Antiproliferative activity against human RPMI-8226 cells assessed as reduction in cell viability incubated for 48 hrs by propidium iodide staining-based flow cytometric analysis", "assay_type": "functional", "conditions": "RPMI-8226, 48 h", "method_in_brief": "(§1)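 Myeloma cells kept at low passage in RPMI1640 with 10% heat-inactivated FBS and 2.0 mM glutamine, Mycoplasma-tested, authenticated. Exposed to increasing concentrations of test compound for 48 h. Viable cells counted as propidium iodide-negative by flow cytometry with absolute counts. IC50 = concentration halving proliferation; mean of at least 2 experiments in triplicate.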"}, "[3]": {"tested_on": "KMS-11", "assay": "Antitumor activity against human KMS-11 cells xenografted in NOD-SCID mouse assessed as tumor growth inhibition at 7.5 mg/kg, ip administered every other day measured at day 17 post-tumor implantation by caliper analysis", "assay_type": "functional, organism-based", "method_in_brief": "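Female NOD/SCID mice, six to eight weeks old, injected s.c. with 5 × 10^6 KMS-11 cells in PBS. Once tumors were palpable (10 days), mice were randomized and given 7.5 mg/kg i.p. every other day, with DMSO as vehicle control; n = 5 per group. Tumor volume from caliper measurements, V = (D × d²)/2. Tumors excised and weighed at day 17.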"}, "[4]": {"biological_target": "Estrogen receptor beta (Homo sapiens) (UniProt Q92731)", "sequence (Q92731 whole entry)": "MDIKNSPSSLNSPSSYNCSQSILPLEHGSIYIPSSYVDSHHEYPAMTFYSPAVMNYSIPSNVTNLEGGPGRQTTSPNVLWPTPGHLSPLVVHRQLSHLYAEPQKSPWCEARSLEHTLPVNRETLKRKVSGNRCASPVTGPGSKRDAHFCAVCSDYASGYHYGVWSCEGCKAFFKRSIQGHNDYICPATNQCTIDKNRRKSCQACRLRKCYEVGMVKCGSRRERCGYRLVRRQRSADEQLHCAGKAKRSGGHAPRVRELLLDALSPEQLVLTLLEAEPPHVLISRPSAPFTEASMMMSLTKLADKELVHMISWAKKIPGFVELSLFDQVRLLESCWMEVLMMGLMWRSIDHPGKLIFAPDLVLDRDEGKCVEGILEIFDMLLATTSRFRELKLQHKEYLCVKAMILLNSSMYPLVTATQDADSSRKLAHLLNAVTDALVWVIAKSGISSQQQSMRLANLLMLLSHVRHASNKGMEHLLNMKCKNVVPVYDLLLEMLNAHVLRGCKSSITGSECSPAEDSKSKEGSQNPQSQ", "assay": "Displacement of [3H]estradiol from human full length recombinant ERbeta expressed in baculovirus-infected Sf9 cells at 5 uM incubated for 120 mins by radiometric scintillation counting analysis", "method_in_brief": "(§2)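 Radioligand competition binding to human ERα or ERβ, run as an outsourced panel assay. Readout is % inhibition of specific [3H]estradiol binding at 5.0 and 50 µM compound. Run in duplicate, and the mean of the duplicates is reported.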"}, "[5]": {"tested_on": "RPMI-8226", "assay": "Trapping activity at FGF in human RPMI-8226 cells assessed as inhibition of FGFR3 phosphorylation at 6 uM measured after 6 hrs by westernblot analysis", "assay_type": "cell-based", "method_in_brief": "(§3)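 Cells cultured in RPMI1640 with 10% FBS and 2.0 mM glutamine, then treated 6 h with 6 µM compound. Washed in cold PBS and lysed in NP-40 buffer (20 mM Tris-HCl pH 8, 1 mM orthovanadate, protease inhibitors). Bradford used to normalize protein. Blots probed for phospho-FGFR3 (Y724), with β-actin or α-tubulin as loading control; percent inhibition read by densitometry.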"}, "[6]": {"biological_target": "Fibroblast growth factor 2 (Homo sapiens, UniProt P09038)", "sequence (P09038 143-288 limits assumed)": "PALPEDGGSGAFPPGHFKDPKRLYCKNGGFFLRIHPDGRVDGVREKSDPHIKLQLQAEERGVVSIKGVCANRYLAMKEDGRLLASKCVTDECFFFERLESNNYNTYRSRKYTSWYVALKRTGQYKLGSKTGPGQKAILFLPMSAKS", "assay": "Binding affinity to FGF2 (unknown origin) by sensor chip immobilization based surface plasmon resonance analysis"}, "[7]": {"biological_target": "T1, Estrogen receptor (Homo sapiens) (UniProt P03372)", "T1 sequence (whole entry)": "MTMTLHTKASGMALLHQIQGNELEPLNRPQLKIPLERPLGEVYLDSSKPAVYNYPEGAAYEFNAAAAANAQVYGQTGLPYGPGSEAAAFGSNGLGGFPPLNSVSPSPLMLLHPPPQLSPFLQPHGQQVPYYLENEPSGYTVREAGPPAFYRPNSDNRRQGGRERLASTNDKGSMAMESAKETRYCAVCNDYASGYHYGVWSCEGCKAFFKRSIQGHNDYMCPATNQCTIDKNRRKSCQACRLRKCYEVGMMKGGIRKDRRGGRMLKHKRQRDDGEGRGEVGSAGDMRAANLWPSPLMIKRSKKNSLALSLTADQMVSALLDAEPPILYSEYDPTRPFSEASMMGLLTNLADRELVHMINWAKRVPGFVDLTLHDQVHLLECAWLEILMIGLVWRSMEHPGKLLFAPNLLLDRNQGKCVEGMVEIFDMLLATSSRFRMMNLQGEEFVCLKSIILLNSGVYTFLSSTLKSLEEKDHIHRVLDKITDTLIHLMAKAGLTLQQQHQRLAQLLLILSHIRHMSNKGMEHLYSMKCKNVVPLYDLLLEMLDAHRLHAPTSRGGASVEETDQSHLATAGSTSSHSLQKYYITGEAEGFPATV", "assay": "Displacement of [3H]estradiol from human full length recombinant ERalpha expressed in baculovirus-infected Sf9 cells at 5 uM incubated for 120 mins by radiometric scintillation counting analysis", "method_in_brief": "as §2"}, "[8]": {"tested_on": "U-266", "assay": "Antiproliferative activity against human U-266 cells assessed as reduction in cell viability incubated for 48 hrs by propidium iodide staining-based flow cytometric analysis", "assay_type": "functional", "conditions": "U-266, 48 h", "method_in_brief": "as §1"}, "[9]": {"tested_on": "OPM-2", "assay": "Trapping activity at FGF in human OPM-2 cells assessed as inhibition of FGFR3 phosphorylation at 6 uM measured after 6 hrs by westernblot analysis", "assay_type": "cell-based", "method_in_brief": "as §3"}, "[10]": {"tested_on": "OPM-2", "assay": "Antiproliferative activity against human OPM-2 cells assessed as reduction in cell viability incubated for 48 hrs by propidium iodide staining-based flow cytometric analysis", "assay_type": "functional", "conditions": "OPM-2, 48 h", "method_in_brief": "as §1"}, "[11]": {"biological_target": "Estrogen receptor beta (Homo sapiens) (UniProt Q92731)", "assay": "Displacement of [3H]estradiol from human full length recombinant ERbeta expressed in baculovirus-infected Sf9 cells at 50 uM incubated for 120 mins by radiometric scintillation counting analysis", "method_in_brief": "as §2"}, "[12]": {"biological_target": "T1, Estrogen receptor (Homo sapiens)", "assay": "Displacement of [3H]estradiol from human full length recombinant ERalpha expressed in baculovirus-infected Sf9 cells at 50 uM incubated for 120 mins by radiometric scintillation counting analysis", "method_in_brief": "as §2"}, "[13]": {"assay": "Total plasma concentration in NOD-SCID mouse at 7.5 mg/kg, ip measured after 90 mins by HPLC/MS/MS analysis", "assay_type": "ADME, organism-based", "method_in_brief": "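A single 7.5 mg/kg i.p. dose given to eight-week-old NOD/SCID mice (n = 4). Blood collected at 90 min. Plasma treated with acetonitrile containing internal standard (1:2) to precipitate protein, centrifuged, and the supernatant analyzed by C18 gradient HPLC-MS/MS in ESI-negative MRM mode. Calibration in spiked blank plasma, linear over 1–1000 nM, LOQ 1 nM. Values are mean ± SEM.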"}, "[14]": {"tested_on": "U-266", "assay": "Trapping activity at FGF in human U-266 cells assessed as inhibition of FGFR3 phosphorylation at 6 uM measured after 6 hrs by westernblot analysis", "assay_type": "cell-based", "method_in_brief": "as §3"}, "[15]": {"tested_on": "KMS-11", "assay": "Antiproliferative activity against human KMS-11 cells assessed as reduction in cell viability incubated for 48 hrs by propidium iodide staining-based flow cytometric analysis", "assay_type": "functional", "conditions": "KMS-11, 48 h", "method_in_brief": "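KMS-11 cells (maintained in RPMI1640 with 10% heat-inactivated FBS and 2.0 mM glutamine) exposed to increasing concentrations of compound for 48 h. Viable PI-negative cells counted by flow cytometry using the analyzer's absolute counting function. IC50 is the concentration giving 50% inhibition of proliferation, taken as the mean of at least 2 experiments run in triplicate.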"}}, "note": "pIC50, pKd: −log10 of the molar value. Active and inactive are the calls of the source. No cut-off for these calls is given here."}
{"molecule": "C[C@]12CC[C@H]3[C@@H](CC=C4C[C@@H](OCCO)CC[C@@]43C)[C@@H]1CC[C@@H]2[C@@H](O)CC(O)(C(F)(F)F)C(F)(F)F", "values": [{"measurement": "inhibition", "setting": "[1]", "result": 71, "unit": "%"}]}
{"molecule": "CC(C)(O)C[C@H](O)[C@H]1CC[C@H]2[C@@H]3CC=C4C[C@@H](O)CC[C@]4(C)[C@H]3CC[C@]12C", "values": [{"measurement": "inhibition", "setting": "[1]", "result": 46, "unit": "%"}]}
{"molecule": "C[C@]12CCC(=O)C[C@@H]1CC[C@@H]1[C@@H]2CC[C@]2(C)[C@@H]([C@H](O)CC(O)(C(F)(F)F)C(F)(F)F)CC[C@@H]12", "values": [{"measurement": "pIC50", "setting": "[2]", "result": 5.18}, {"measurement": "inhibition", "setting": "[1]", "result": 99, "unit": "%"}, {"measurement": "Activity", "setting": "[3]", "result": "Active"}, {"measurement": "inhibition", "setting": "[4]", "result": 4.3, "unit": "%"}, {"measurement": "Activity", "setting": "[5]", "result": "Active"}, {"measurement": "pKd", "setting": "[6]", "result": 4.52}, {"measurement": "inhibition", "setting": "[7]", "result": 0, "unit": "%"}, {"measurement": "pIC50", "setting": "[8]", "result": 5.27}, {"measurement": "Activity", "setting": "[9]", "result": "Active"}, {"measurement": "pIC50", "setting": "[10]", "result": 5.18}, {"measurement": "inhibition", "setting": "[11]", "result": 17.6, "unit": "%"}, {"measurement": "inhibition", "setting": "[12]", "result": 0, "unit": "%"}, {"measurement": "concentration at 1.5 h", "setting": "[13]", "result": 525, "unit": "nM"}, {"measurement": "Activity", "setting": "[14]", "result": "Active"}, {"measurement": "pIC50", "setting": "[15]", "result": 5.62}]}
{"molecule": "C[C@]12CCC(=O)C[C@@H]1CC[C@@H]1[C@@H]2CC[C@]2(C)[C@@H]([C@@H](O)CC(O)(C(F)(F)F)C(F)(F)F)CC[C@@H]12", "values": [{"measurement": "inhibition", "setting": "[1]", "result": 82, "unit": "%"}]}
{"molecule": "C[C@]12CC[C@H]3[C@@H](CC=C4C[C@@H](O[C@@H]5O[C@H](CO)[C@@H](O)[C@H](O)[C@H]5O)CC[C@@]43C)[C@@H]1CC[C@@H]2[C@@H](O)CC(O)(C(F)(F)F)C(F)(F)F", "values": [{"measurement": "inhibition", "setting": "[1]", "result": 100, "unit": "%"}, {"measurement": "pIC50", "setting": "[15]", "result": 5.40}]}
{"molecule": "C[C@]12CC[C@H]3[C@@H](CC=C4C[C@@H](O[C@@H]5O[C@H](CO)[C@@H](O)[C@H](O)[C@H]5O)CC[C@@]43C)[C@@H]1CC[C@@H]2[C@H](O)CC(O)(C(F)(F)F)C(F)(F)F", "values": [{"measurement": "inhibition", "setting": "[1]", "result": "inactive"}]}
{"molecule": "C[C@]12CC[C@H]3[C@@H](CC=C4C/C(=N/O)CC[C@@]43C)[C@@H]1CC[C@@H]2[C@H](O)CC(O)(C(F)(F)F)C(F)(F)F", "values": [{"measurement": "inhibition", "setting": "[1]", "result": 58, "unit": "%"}]}
{"molecule": "C[C@]12CC[C@H](O)C[C@@H]1CC[C@@H]1[C@@H]2CC[C@]2(C)[C@@H]([C@H](O)CC(O)(C(F)(F)F)C(F)(F)F)CC[C@@H]12", "values": [{"measurement": "inhibition", "setting": "[1]", "result": "inactive"}]}
{"molecule": "C[C@]12CC[C@H]3[C@@H](CC=C4C[C@@H](O)CC[C@@]43C)[C@@H]1CC[C@@H]2C(O)CC(O)c1ccccn1", "note": "(stereo in doubt; 14a)", "values": [{"measurement": "inhibition", "setting": "[1]", "result": 26, "unit": "%"}]}
{"molecule": "C[C@]12CC[C@H]3[C@@H](CC=C4C[C@@H](O)CC[C@@]43C)[C@@H]1CC[C@@H]2[C@@H](O)CC(O)(C(F)(F)F)C(F)(F)F", "values": [{"measurement": "inhibition", "setting": "[1]", "result": 81, "unit": "%"}, {"measurement": "Activity", "setting": "[3]", "result": "Active"}, {"measurement": "inhibition", "setting": "[4]", "result": 74.9, "unit": "%"}, {"measurement": "inhibition", "setting": "[7]", "result": 60.8, "unit": "%"}, {"measurement": "inhibition", "setting": "[11]", "result": 91.9, "unit": "%"}, {"measurement": "inhibition", "setting": "[12]", "result": 83.3, "unit": "%"}, {"measurement": "concentration at 1.5 h", "setting": "[13]", "result": 360, "unit": "nM"}, {"measurement": "pIC50", "setting": "[15]", "result": 5.47}]}
{"molecule": "C[C@]12CC[C@H]3[C@@H](CC=C4C[C@@H](O)CC[C@@]43C)[C@@H]1CC[C@@H]2[C@H](O)CC(N)=O", "values": [{"measurement": "inhibition", "setting": "[1]", "result": 44, "unit": "%"}]}
{"molecule": "C[C@]12CC[C@H]3[C@@H](CC=C4C[C@@H](O)CC[C@@]43C)[C@@H]1CC[C@@H]2C(O)CC(O)c1ccccn1", "note": "(stereo in doubt; 14b)", "values": [{"measurement": "inhibition", "setting": "[1]", "result": 34, "unit": "%"}]}
{"molecule": "C[C@]12CC[C@H]3[C@@H](CC=C4C[C@@H](O)CC[C@@]43C)[C@@H]1CC[C@@H]2[C@H](O)CC(=O)O", "values": [{"measurement": "inhibition", "setting": "[1]", "result": 80, "unit": "%"}]}
{"molecule": "C[C@]12CC[C@H]3[C@@H](CC=C4C[C@@H](OC(=O)CN)CC[C@@]43C)[C@@H]1CC[C@@H]2[C@@H](O)CC(O)(C(F)(F)F)C(F)(F)F", "values": [{"measurement": "inhibition", "setting": "[1]", "result": 93, "unit": "%"}, {"measurement": "pIC50", "setting": "[15]", "result": 5.25}]}
